Data: ChEMBL document CHEMBL3351553 (J Med Chem, 2014)
In brackets after ≈: the same amount, converted by molar mass.

Tests used:
Staphylococcus aureus = assay: Antimicrobial activity against Staphylococcus aureus UAMS1 incubated for 16 hrs by CLSI based method; assay type: functional; conditions: UAMS1, 16 h
[1] = Inhibition of Staphylococcus aureus topoisomerase 4 assessed as reduction in decatenation of kDNA at 100 to 500 uM by gel electrophoresis method
Procedure, shortened: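 Compounds were in DMSO, with water or DMSO as vehicle controls. Reactions were stopped with STEB plus chloroform:isoamyl alcohol and run on 1% agarose TAE gels stained with ethidium bromide. IC50 was taken from densitometry against reactions with and without enzyme.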

DNA gyrase = DNA gyrase (Staphylococcus aureus, UniProt P0A0K8+P20831); assay: Inhibition of Staphylococcus aureus DNA gyrase assessed as reduction in enzyme-catalyzed supercoiling of relaxed circular pBR322 DNA by agarose gel electrophoresis; assay type: protein-complex assay
Procedure, shortened: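 Recombinant S. aureus gyrase kit, 0.5 U enzyme, relaxed pBR322 (250 ng/μL) in 40 mM HEPES·KOH pH 7.6, 10 mM Mg acetate, 10 mM DTT, 2 mM ATP, 500 mM K glutamate, 0.5 mg/mL albumin; 37 °C, 30 min.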

Chain of DNA gyrase (P0A0K8 whole entry): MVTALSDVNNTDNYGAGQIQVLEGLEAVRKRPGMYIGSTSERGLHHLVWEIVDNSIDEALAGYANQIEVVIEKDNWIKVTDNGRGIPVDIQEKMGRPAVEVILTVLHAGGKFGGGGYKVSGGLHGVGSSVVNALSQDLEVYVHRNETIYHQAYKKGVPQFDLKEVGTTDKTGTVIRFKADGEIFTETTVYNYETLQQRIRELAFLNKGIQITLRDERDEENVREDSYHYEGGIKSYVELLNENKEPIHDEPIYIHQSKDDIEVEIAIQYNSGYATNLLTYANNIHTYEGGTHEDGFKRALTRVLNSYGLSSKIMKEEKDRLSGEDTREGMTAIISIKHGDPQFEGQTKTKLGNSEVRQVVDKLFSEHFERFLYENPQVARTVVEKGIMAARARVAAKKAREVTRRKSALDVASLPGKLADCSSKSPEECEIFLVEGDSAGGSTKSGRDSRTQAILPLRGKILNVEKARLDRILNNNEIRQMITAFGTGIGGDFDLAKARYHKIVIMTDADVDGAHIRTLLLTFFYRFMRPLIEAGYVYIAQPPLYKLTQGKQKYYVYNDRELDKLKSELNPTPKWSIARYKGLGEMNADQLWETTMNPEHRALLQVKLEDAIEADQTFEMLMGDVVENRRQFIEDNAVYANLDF
Chain of DNA gyrase (P20831 whole entry): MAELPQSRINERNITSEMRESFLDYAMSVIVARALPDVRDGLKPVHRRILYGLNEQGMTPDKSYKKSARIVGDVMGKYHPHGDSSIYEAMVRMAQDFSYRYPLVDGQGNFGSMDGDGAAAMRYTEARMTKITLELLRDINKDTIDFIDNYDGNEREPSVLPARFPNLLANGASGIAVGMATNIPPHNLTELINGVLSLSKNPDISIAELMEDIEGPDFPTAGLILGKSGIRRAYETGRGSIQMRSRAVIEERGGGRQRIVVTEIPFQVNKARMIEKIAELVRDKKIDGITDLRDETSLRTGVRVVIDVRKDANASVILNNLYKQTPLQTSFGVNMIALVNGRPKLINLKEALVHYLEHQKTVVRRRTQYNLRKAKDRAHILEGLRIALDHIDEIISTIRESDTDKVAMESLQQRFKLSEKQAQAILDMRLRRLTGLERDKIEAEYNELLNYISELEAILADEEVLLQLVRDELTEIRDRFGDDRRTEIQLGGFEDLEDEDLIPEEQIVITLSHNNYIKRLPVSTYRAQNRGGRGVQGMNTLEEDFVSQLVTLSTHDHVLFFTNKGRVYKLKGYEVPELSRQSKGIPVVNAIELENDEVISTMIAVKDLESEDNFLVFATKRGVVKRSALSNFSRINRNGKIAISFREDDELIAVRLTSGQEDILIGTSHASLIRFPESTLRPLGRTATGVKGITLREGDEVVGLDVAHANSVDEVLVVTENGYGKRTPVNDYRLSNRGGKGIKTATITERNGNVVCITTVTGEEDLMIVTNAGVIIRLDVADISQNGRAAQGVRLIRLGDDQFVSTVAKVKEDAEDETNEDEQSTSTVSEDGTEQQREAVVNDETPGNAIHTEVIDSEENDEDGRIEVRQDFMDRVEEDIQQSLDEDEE

SMILES	MIC (Staphylococcus aureus)	IC50 [1]	IC50 (DNA gyrase)
COc1ccccc1CN1CCC(C(O)(c2ccccc2)c2ccccc2)CC1	128 µg/mL (≈ 330 µM)	–	–
COc1ccc(CN2CCC(C(O)(c3ccccc3)c3ccccc3)CC2)cc1	128 µg/mL (≈ 330 µM)	–	–
OC(c1ccccc1)(c1ccccc1)C1CCN(Cc2ccc(-c3ccsc3)cc2)CC1	16 µg/mL (≈ 36.4 µM)	–	–
OC(CCCN1CCC(C(O)(c2ccccc2)c2ccccc2)CC1)c1ccc(F)cc1 (stereo not drawn)	128 µg/mL (≈ 295 µM)	> 333 µM	> 500 µM
O=C(O)c1cccc(CN2CCC(C(O)(c3ccccc3)c3ccccc3)CC2)c1	> 256 µg/mL	–	–
CC(C)(C)c1ccccc1CN1CCC(C(O)(c2ccccc2)c2ccccc2)CC1	> 256 µg/mL	–	–
O=C(O)c1ccccc1CN1CCC(C(O)(c2ccccc2)c2ccccc2)CC1	> 256 µg/mL	–	–
OC(c1ccccc1)(c1ccccc1)C1CCN(CCc2ccc(F)cc2)CC1	128 µg/mL (≈ 329 µM)	–	> 333 µM
OC(CCCN1CCC(C(O)(c2ccccc2)c2ccccc2)CC1)c1ccccc1 (stereo not drawn)	> 256 µg/mL	> 333 µM	> 500 µM
CC(C)(C)c1ccc(C(O)CCN2CCC(C(O)(c3ccccc3)c3ccccc3)CC2)cc1 (stereo not drawn)	8 µg/mL (≈ 17.5 µM)	333 µM	133 µM
CC(C)(C)c1ccc(C(O)CCCN2CCC(Cc3ccccc3)CC2)cc1 (stereo not drawn)	> 256 µg/mL	–	> 333 µM
CC(C)c1ccc(CN2CCC(C(O)(c3ccccc3)c3ccccc3)CC2)cc1	32 µg/mL (≈ 80.1 µM)	–	–
OC(CCCN1CCC(C(O)(c2ccccc2)c2ccccc2)CC1)c1ccc(Br)cc1 (stereo not drawn)	32 µg/mL (≈ 64.7 µM)	> 333 µM	> 500 µM
CC(C)(C)c1ccc(OCCCN2CCC(C(O)(c3ccccc3)c3ccccc3)CC2)cc1	–	> 333 µM	100 µM
CC(C)(C)c1cccc(CCN2CCC(C(O)(c3ccccc3)c3ccccc3)CC2)c1	16 µg/mL (≈ 37.4 µM)	> 333 µM	93 µM
CC(C)(C)c1ccc(C(N)CCCN2CCC(C(O)(c3ccccc3)c3ccccc3)CC2)cc1 (stereo not drawn)	16 µg/mL (≈ 34 µM)	> 333 µM	–
OC(c1ccccc1)(c1ccccc1)C1CCN(Cc2ccccc2F)CC1	> 256 µg/mL	–	–
CC(C)(C)c1ccc(C(O)CCCN2CCC(=C(c3ccccc3)c3ccccc3)CC2)cc1 (stereo not drawn)	> 256 µg/mL	–	–
Nc1ccc(CCN2CCC(C(O)(c3ccccc3)c3ccccc3)CC2)cc1	> 256 µg/mL	> 333 µM	93 µM
CC(C)(C)c1ccc(C(O)CCCN2CCN(C(c3ccccc3)c3ccccc3)CC2)cc1 (stereo not drawn) [TRENIZINE]	> 256 µg/mL	–	–
CN(C)c1ccc(CCN2CCC(C(O)(c3ccccc3)c3ccccc3)CC2)cc1	> 256 µg/mL	–	> 333 µM
CC(C)(C)c1ccc([C@@H](O)CCCN2CCC(C(O)(c3ccccc3)c3ccccc3)CC2)cc1	–	100 µM	–
COc1cccc(CN2CCC(C(O)(c3ccccc3)c3ccccc3)CC2)c1	128 µg/mL (≈ 330 µM)	–	–
COc1ccc(CCN2CCC(C(O)(c3ccccc3)c3ccccc3)CC2)cc1	> 256 µg/mL	–	> 333 µM
OC(c1ccccc1)(c1ccccc1)C1CCN(Cc2cccc(C(F)(F)F)c2)CC1	> 256 µg/mL	–	–
CC(C)(C)c1ccccc1CCN1CCC(C(O)(c2ccccc2)c2ccccc2)CC1	16 µg/mL (≈ 37.4 µM)	–	–
COC(=O)c1ccccc1CN1CCC(C(O)(c2ccccc2)c2ccccc2)CC1	> 256 µg/mL	–	–

SMILES	MIC (Staphylococcus aureus)	IC50 [1]	IC50 (DNA gyrase)
OC(c1ccccc1)(c1ccccc1)C1CCN(Cc2ccc(F)cc2)CC1	> 256 µg/mL	–	–
Oc1ccccc1CN1CCC(C(O)(c2ccccc2)c2ccccc2)CC1	64 µg/mL (≈ 171 µM)	–	–
Oc1ccc(CN2CCC(C(O)(c3ccccc3)c3ccccc3)CC2)cc1	128 µg/mL (≈ 343 µM)	–	–
CC(C)(C)c1ccc(C(=O)N2CCC(C(O)(c3ccccc3)c3ccccc3)CC2)cc1	> 256 µg/mL	> 333 µM	93 µM
O=[N+]([O-])c1ccc(CCN2CCC(C(O)(c3ccccc3)c3ccccc3)CC2)cc1	64 µg/mL (≈ 154 µM)	> 333 µM	263 µM
OC(c1ccccc1)(c1ccccc1)C1CCN(Cc2ccc(-n3cccc3)cc2)CC1	32 µg/mL (≈ 75.7 µM)	–	–
OC(c1ccccc1)(c1ccccc1)C1CCN(CCc2ccc(C(F)(F)F)cc2)CC1	16 µg/mL (≈ 36.4 µM)	> 333 µM	17 µM
N#Cc1ccccc1CN1CCC(C(O)(c2ccccc2)c2ccccc2)CC1	> 256 µg/mL	–	–
COc1ccc(C(O)CCCN2CCC(C(O)(c3ccccc3)c3ccccc3)CC2)cc1 (stereo not drawn)	> 256 µg/mL	> 333 µM	> 500 µM
Cc1ccc(CN2CCC(C(O)(c3ccccc3)c3ccccc3)CC2)cc1	128 µg/mL (≈ 345 µM)	–	–
CC(C)(C)c1ccc(C(O)CCCN2CCC(C(O)c3ccccc3)CC2)cc1 (stereo not drawn)	> 256 µg/mL	–	> 333 µM
N#Cc1cccc(CN2CCC(C(O)(c3ccccc3)c3ccccc3)CC2)c1	> 256 µg/mL	–	–
CC(C)(C)c1cccc(CN2CCC(C(O)(c3ccccc3)c3ccccc3)CC2)c1	32 µg/mL (≈ 77.4 µM)	–	–
OC(c1ccccc1)(c1ccccc1)C1CCN(Cc2cccc(F)c2)CC1	128 µg/mL (≈ 341 µM)	–	–
CC(C)(C)c1ccc(CCN2CCC(C(O)(c3ccccc3)c3ccccc3)CC2)cn1	64 µg/mL (≈ 149 µM)	–	> 333 µM
OC(c1ccccc1)(c1ccccc1)C1CCN(Cc2ccc(-c3ccoc3)cc2)CC1	32 µg/mL (≈ 75.6 µM)	–	–
OC(c1ccccc1)(c1ccccc1)C1CCN(Cc2ccccc2-c2ccccc2)CC1	> 256 µg/mL	–	–
Cc1cccc(CN2CCC(C(O)(c3ccccc3)c3ccccc3)CC2)c1	128 µg/mL (≈ 345 µM)	–	–
CC(C)(C)c1ccc(C(O)CCCCN2CCC(C(O)(c3ccccc3)c3ccccc3)CC2)cc1 (stereo not drawn)	16 µg/mL (≈ 32.9 µM)	133 µM	100 µM
OC(c1ccccc1)(c1ccccc1)C1CCN(Cc2ccccc2C(F)(F)F)CC1	> 256 µg/mL	–	–
OC(c1ccccc1)(c1ccccc1)C1CCN(CCc2ccc(Br)cc2)CC1	16 µg/mL (≈ 35.5 µM)	260 µM	247 µM
OC(c1ccccc1)(c1ccccc1)C1CCN(Cc2cccc(-c3ccccc3)c2)CC1	64 µg/mL (≈ 148 µM)	–	–
N#Cc1ccc(CN2CCC(C(O)(c3ccccc3)c3ccccc3)CC2)cc1	> 256 µg/mL	–	–
Cc1ccccc1CN1CCC(C(O)(c2ccccc2)c2ccccc2)CC1	128 µg/mL (≈ 345 µM)	–	–
O=C(O)c1ccc(CN2CCC(C(O)(c3ccccc3)c3ccccc3)CC2)cc1	> 256 µg/mL	–	–
OC(c1ccccc1)(c1ccccc1)C1CCN(CCc2ccc(Cl)cc2)CC1	32 µg/mL (≈ 78.8 µM)	267 µM	260 µM
CC(C)(C)c1ccc(C(O)CN2CCC(C(O)(c3ccccc3)c3ccccc3)CC2)cc1 (stereo not drawn)	16 µg/mL (≈ 36.1 µM)	100 µM	–

SMILES	MIC (Staphylococcus aureus)	IC50 [1]	IC50 (DNA gyrase)
CC(C)(C)c1ccc(C(=O)CN2CCC(C(O)(c3ccccc3)c3ccccc3)CC2)cc1	> 256 µg/mL	247 µM	–
CC(C)c1ccc(C(O)CCCN2CCC(C(O)(c3ccccc3)c3ccccc3)CC2)cc1 (stereo not drawn)	32 µg/mL (≈ 69.9 µM)	273 µM	–
OC(c1ccccc1)(c1ccccc1)C1CCN(CCc2ccc(-c3ccccc3)cc2)CC1	8 µg/mL (≈ 17.9 µM)	133 µM	80 µM
CC(C)(C)c1ccc(CCN2CCC(C(O)(c3ccccc3)c3ccccc3)CC2)cc1	8 µg/mL (≈ 18.7 µM)	147 µM	93 µM
Cc1ccc(C(O)CCCN2CCC(C(O)(c3ccccc3)c3ccccc3)CC2)cc1 (stereo not drawn)	128 µg/mL (≈ 298 µM)	> 333 µM	> 500 µM
O=C(O)c1ccc(C(O)CCCN2CCC(C(O)(c3ccccc3)c3ccccc3)CC2)cc1 (stereo not drawn)	> 256 µg/mL	> 333 µM	> 500 µM
OC(c1ccccc1)(c1ccccc1)C1CCN(Cc2ccc(-c3ccco3)cc2)CC1	32 µg/mL (≈ 75.6 µM)	–	–
COC(=O)c1cccc(CN2CCC(C(O)(c3ccccc3)c3ccccc3)CC2)c1	> 256 µg/mL	–	–
CC(C)(C)c1ccc(C(=O)CCCN2CCC(C(O)(c3ccccc3)c3ccccc3)CC2)cc1 [TERFENADONE]	8 µg/mL (≈ 17 µM)	110 µM	–
CC1(c2ccc(CCN3CCC(C(O)(c4ccccc4)c4ccccc4)CC3)cc2)COC1	> 256 µg/mL	–	> 333 µM
CC(C)(C(=O)O)c1ccc(C(O)CCCN2CCC(C(O)(c3ccccc3)c3ccccc3)CC2)cc1 (stereo not drawn) [FEXOFENADINE]	> 256 µg/mL	> 333 µM	> 500 µM
OC(c1ccccc1)(c1ccccc1)C1CCN(CCc2ccc(-c3cccnc3)cc2)CC1	32 µg/mL (≈ 71.3 µM)	280 µM	250 µM
CC(C)(C)c1ccc(CN2CCC(C(O)(c3ccccc3)c3ccccc3)CC2)cc1	–	213 µM	90 µM
CC(C)(C)c1ccc(C(=O)CCN2CCC(C(O)(c3ccccc3)c3ccccc3)CC2)cc1	32 µg/mL (≈ 70.2 µM)	133 µM	90 µM
OC(CCCN1CCC(C(O)(c2ccccc2)c2ccccc2)CC1)c1ccc(-c2ccccc2)cc1 (stereo not drawn)	8 µg/mL (≈ 16.3 µM)	100 µM	13 µM
OC(CCCN1CCC(C(O)(c2ccccc2)c2ccccc2)CC1)c1ccc(Cl)cc1 (stereo not drawn)	64 µg/mL (≈ 142 µM)	> 333 µM	133 µM
CC(C)(C)c1ccc(C(O)CCCN2CCC(C(c3ccccc3)c3ccccc3)CC2)cc1 (stereo not drawn)	8 µg/mL (≈ 17.6 µM)	–	–
COC(=O)c1ccc(CN2CCC(C(O)(c3ccccc3)c3ccccc3)CC2)cc1	> 256 µg/mL	–	–
CC(C)(C)c1ccc(CCCN2CCC(C(O)(c3ccccc3)c3ccccc3)CC2)cc1	8 µg/mL (≈ 18.1 µM)	100 µM	93 µM
OC(c1ccccc1)(c1ccccc1)C1CCN(CCc2ccc(-c3ccncc3)cc2)CC1	32 µg/mL (≈ 71.3 µM)	227 µM	93 µM
OC(c1ccccc1)(c1ccccc1)C1CCN(Cc2ccc(-c3cccs3)cc2)CC1	32 µg/mL (≈ 72.8 µM)	–	–
Oc1cccc(CN2CCC(C(O)(c3ccccc3)c3ccccc3)CC2)c1	> 256 µg/mL	–	–
CC(C)(C)c1ccc(CCCCN2CCC(C(O)(c3ccccc3)c3ccccc3)CC2)cc1	8 µg/mL (≈ 17.6 µM)	320 µM	93 µM
OC(c1ccccc1)(c1ccccc1)C1CCN(Cc2ccc(C(F)(F)F)cc2)CC1	> 256 µg/mL	–	–
CC(C)(C)c1ccc([C@H](O)CCCN2CCC(C(O)(c3ccccc3)c3ccccc3)CC2)cc1 [R-TERFENADINE]	–	110 µM	–
